ChEMBL document CHEMBL1629506, “Design, synthesis and structure-activity relationship study of novel pyrazole-based heterocycles as potential antitumor agents” (Eur J Med Chem, 2010)

How the values were obtained:
[1] = test system: Rattus norvegicus; test: Antiestrogenic activity in Sprague-Dawley rat assessed as reduction in estradiol induced uterine weight upto 0.06 ug, po after 8 days; assay type: functional; design: scale not given: the % may be the effect or the level left
Method in brief: (§1)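 Immature ovariectomized female Sprague-Dawley rats (~55 g), groups of 12. Estradiol 0.03–0.05 given s.c. daily for 7 days, with test compound or letrozole reference at various doses up to 0.06 per animal, given orally in 0.5% carboxymethylcellulose. Controls received estradiol alone. Uterine weights were taken on day 8 and group means expressed as % reduction versus estradiol-only controls. Potency was taken relative to letrozole.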

[2] = test system: Rattus norvegicus; test: Antiestrogenic activity in Sprague-Dawley rat assessed as reduction in estradiol induced uterine weight 0.06 ug, po after 8 days relative to letrozole; assay type: functional; method in brief: as §1
[3] = Acute toxicity in mouse after 24 hrs; assay type: organism-based; settings: in vivo
Method in brief: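 Adult mice of both sexes, acclimatized 1 week (12 h light/dark, 21–23 °C), fasted 12 h before dosing. 30 mice in 6 groups of 5 each got a single oral gavage dose, at different dose levels, of a fine-powder aqueous suspension. LD50 was determined, with values as group means of five mice.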

[4] = test system: MDA-MB-231; test: Growth inhibition of human MDA-MB-231cells after 48 hrs by sulforhodamine B assay; assay type: functional; settings: MDA-MB-231, 48 h
Method in brief: (§2)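 Cells were plated at 5000–40,000 cells/well, depending on doubling time, and preincubated 24 h at 37 °C in 5% CO2. Time-zero plates were TCA-fixed at drug addition. Compounds were dissolved in DMSO and tested at five concentrations (10-fold or ½-log dilutions) for 48 h. Cells were fixed with cold TCA, stained with 0.4% sulforhodamine B and read at 515 nm. GI50 was taken as the concentration giving 50% growth.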

[5] = test system: MCF7; test: Growth inhibition of human MCF7 cells after 48 hrs by sulforhodamine B assay; assay type: functional; settings: MCF7, 48 h; method in brief: as §2
[6] = test system: T47D; test: Growth inhibition of human T47D cells after 48 hrs by sulforhodamine B assay; assay type: functional; method in brief: as §2
[7] = test system: NCI/ADR-RES; test: Growth inhibition of human NCI/ADR-RES cells after 48 hrs by sulforhodamine B assay; assay type: functional; method in brief: as §2
[8] = Growth inhibition of human Hs 578T cells after 48 hrs by sulforhodamine B assay; assay type: functional; method in brief: as §2
[9] = test system: MDA-MB-435; test: Growth inhibition of human MDA-MB-435 cells after 48 hrs by sulforhodamine B assay; assay type: functional; settings: MDA-MB-435, 48 h; method in brief: as §2
[10] = test system: MDA-N; test: Growth inhibition of human MDA-N cells after 48 hrs by sulforhodamine B assay; assay type: functional; method in brief: as §2
[11] = test system: BT-549; test: Growth inhibition of human BT549 cells after 48 hrs by sulforhodamine B assay; assay type: functional; settings: BT-549, 48 h; method in brief: as §2
[12] = test system: IGROV-1; test: Growth inhibition of human IGROV1 cells after 48 hrs by sulforhodamine B assay; assay type: functional; settings: IGROV-1, 48 h; method in brief: as §2
[13] = test system: OVCAR-3; test: Growth inhibition of human OVCAR3 cells after 48 hrs by sulforhodamine B assay; assay type: functional; settings: OVCAR-3, 48 h; method in brief: as §2
[14] = test system: OVCAR-5; test: Growth inhibition of human OVCAR5 cells after 48 hrs by sulforhodamine B assay; assay type: functional; settings: OVCAR-5, 48 h; method in brief: as §2
[15] = test system: OVCAR-8; test: Growth inhibition of human OVCAR8 cells after 48 hrs by sulforhodamine B assay; assay type: functional; settings: OVCAR-8, 48 h; method in brief: as §2
[16] = test system: OVCAR-4; test: Growth inhibition of human OVCAR4 cells after 48 hrs by sulforhodamine B assay; assay type: functional; settings: OVCAR-4, 48 h; method in brief: as §2
[17] = test system: SK-OV-3; test: Growth inhibition of human SKOV3 cells after 48 hrs by sulforhodamine B assay; assay type: functional; settings: SK-OV-3, 48 h; method in brief: as §2

| SMILES | Activity [1] [%] | potency ratio vs letrozole [2] | LD50 at 24 h [3] [mg/kg] | GI50 [4] [µM] | GI50 [5] [µM] | GI50 [6] [µM] | GI50 [7] [µM] | GI50 [8] [µM] | GI50 [9] [µM] | GI50 [10] [µM] | GI50 [11] [µM] | GI50 [12] [µM] | GI50 [13] [µM] | GI50 [14] [µM] | GI50 [15] [µM] | GI50 [16] [µM] | GI50 [17] [µM] |
| --- | --- | --- | --- | --- | --- | --- | --- | --- | --- | --- | --- | --- | --- | --- | --- | --- | --- |
| N#Cc1c(C(=O)/C=C/N2CCOCC2)nn(-c2ccccc2)c1-c1ccccc1 | 43.43 | 2 | 463 | > 100 | 5.49 | > 100 | > 100 | > 100 | > 100 | 38.4 | 41.4 | 88 | 21.5 | 90.8 | > 100 | 62.8 | 33.8 |
| CC(=O)c1nn(-c2ccccc2)cc1C(=O)c1nn(-c2ccccc2)c(-c2ccccc2)c1C#N | 32.45 | 1.49 | 324 | > 100 | 25.7 | 36.8 | > 100 | 6.46 | > 100 | 0.077 | > 100 | 96.8 | 66.8 | 34.8 | 62.8 | 69.8 | 39.8 |
| N#Cc1ccc(C(c2ccc(C#N)cc2)n2cncn2)cc1 [LETROZOLE] | 21.65 | 1 | 253 | 0.15 | 0.7 | 0.44 | 1.16 | 2.17 | 0.067 | 1.61 | 0.89 | 0.095 | 5.87 | 1.62 | 4.5 | 0.88 | 1.09 |
